In brackets after ≈: the same amount, converted by molar mass. Activity calls are given as the source filed them. The calls are words filed in the database; no cut-off is given here. Where a SMILES comes first, the peptide text is derived from it. [ ]: non-standard residue; d: D form. The star is where a group is joined. X1 = CCCCCCCCCCCCC(C)C(O)CC(=O)*; hSer = N[C@@H](CCO)C(=O)O
Legend:
[1] = system: Candida albicans; assay: Antimicrobial activity against Candida albicans MY1055 at 32 ug/mL after 24 hrs by broth macrodilution method; assay type: functional, organism-based
[2] = system: Mus musculus; assay: Toxicity in Candida albicans MY1055 infected DBA/2 mouse assessed as mouse mortality at 12.5 mg/kg, ip administered twice daily for 2 days; assay type: organism-based; parameters: dose 12.5 mg/kg, route intraperitoneal; settings: in vivo, 48 h
In short: (§1)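 DBA/2 mice, five per group, were infected i.v. via lateral tail vein with 2.51 × 10^4 CFU/mouse. Sodium salt in water was given IP twice daily at 50, 25, 12.5, 5 or 2.5 mg/kg. Kidneys were homogenized in saline, serially diluted and plated on SDA (35 °C, 30–48 h). CFU/g were compared with sham-treated mice by paired two-tailed t-test.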

[3] = system: Candida albicans; assay: Antimicrobial activity against Candida albicans MY1055 infected DBA/2 mouse administered twice daily for 2 days; assay type: functional, organism-based
In short: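 DBA/2 mice (5 per group) were infected i.v. via lateral tail vein with 2.51 × 10^4 CFU per mouse. The sodium salt in water was given IP twice daily at 50, 25, 12.5, 5 or 2.5 mg/kg. Mortality and health were followed for 4 days. Kidney homogenates were plated on SDA (35 °C, 30–48 h). CFU/g kidney was compared with sham-treated controls by paired two-tailed t-test.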

[4] = system: Aspergillus fumigatus; assay: Antimicrobial activity against Aspergillus fumigatus MF5668 after 48 hrs by broth macrodilution method; assay type: functional; settings: for MIC: read-out: MIC100
In short: (§2)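 Broth MIC: inoculum 10^5 CFU/ml, incubated at 37 °C with 2-fold serial dilutions of compound in growth medium. MIC was the lowest concentration preventing visible growth.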

[5] = system: Nakaseomyces glabratus; assay: Antimicrobial activity against Candida glabrata MY1381 […] by broth macrodilution method; assay type: functional; settings: for MIC: read-out: MIC100
[6] = system: Pichia kudriavzevii; assay: Antimicrobial activity against Candida krusei ATCC 6258 […] by broth macrodilution method; assay type: functional; settings: for MIC: read-out: MIC100
[7] = Toxicity against human HEL cells; assay type: cell-based
[8] = system: Candida albicans; assay: Antimicrobial activity against Candida albicans MY1055 infected DBA/2 mouse at <5 mg/kg, […] administered twice daily for 2 days; assay type: functional, organism-based
[9] = system: Mus musculus; assay: Dose normalized AUC in Candida albicans MY1055 infected iv dosed DBA/2 mouse; assay type: ADME, organism-based; settings: in vivo
[10] = Clearance in Candida albicans MY1055 infected iv dosed DBA/2 mouse; assay type: ADME, organism-based; settings: in vivo
[11] = system: Mus musculus; assay: Toxicity in Candida albicans MY1055 infected DBA/2 mouse assessed as mouse mortality at <5 mg/kg, ip administered twice daily for 2 days; assay type: organism-based; settings: in vivo, 48 h; in short: as §1
[12] = Toxicity against human GTL16 cells; assay type: cell-based, GTL 16
[13] = system: Candida albicans; assay: Antimicrobial activity against Candida albicans MY1055 infected DBA/2 mouse at <5 mg/kg, ip administered twice daily for 2 days; assay type: functional, organism-based; in short: as §1
[14] = system: Candida albicans; assay: Antimicrobial activity against Candida albicans MY1055 after 24 hrs by broth macrodilution method; assay type: functional; settings: for MIC: read-out: MIC100; in short: as §2
[15] = Half life in Candida albicans MY1055 infected iv dosed DBA/2 mouse; assay type: ADME, organism-based; settings: in vivo
[16] = system: Candida parapsilosis; assay: Antimicrobial activity against Candida parapsilosis ATCC 22019 […] by broth macrodilution method; assay type: functional; settings: Lodderomyces parapsilosis, read-out: MIC100
[17] = system: Trichophyton mentagrophytes; assay: Antimicrobial activity against Trichophyton mentagrophytes MF7004 after 96 hrs by broth macrodilution method; assay type: functional; settings: for MIC: read-out: MIC100
[18] = system: Clavispora lusitaniae; assay: Antimicrobial activity against Candida lusitaniae MY1396 after 24 hrs by broth macrodilution method; assay type: functional; settings: for MIC: read-out: MIC100; in short: as §2
[19] = Toxicity against human PC3 cells; assay type: cell-based, PC-3
[20] = system: Staphylococcus aureus; assay: Antimicrobial activity against Staphylococcus aureus MB2865 […] by broth macrodilution method; assay type: functional; settings: read-out: MIC100
[21] = Toxicity against human HCT116 cells; assay type: cell-based, HCT-116
[22] = system: Candida albicans; assay: Antimicrobial activity against Candida albicans MY1055 after 24 hrs in presence of 50% mouse serum by broth macrodilution method; assay type: functional; settings: MY1055, 24 h; for MIC: read-out: MIC100
[23] = system: Candida tropicalis; assay: Antimicrobial activity against Candida tropicalis MY1012 after 24 hrs by broth macrodilution method; assay type: functional; settings: for MIC: read-out: MIC100; in short: as §2
[24] = system: Mus musculus; assay: Toxicity in Candida albicans MY1055 infected DBA/2 mouse assessed as mouse mortality at 25 mg/kg, ip administered twice daily for 2 days; assay type: organism-based; parameters: dose 25 mg/kg, route intraperitoneal; settings: in vivo, 48 h; in short: as §1
[25] = system: Aspergillus fumigatus; assay: Antimicrobial activity against Aspergillus fumigatus MF5668 in presence of 50% human serum after 48 hrs by broth macrodilution method; assay type: functional; settings: for MIC: read-out: MIC100
[26] = system: Mus musculus; assay: Toxicity in Candida albicans MY1055 infected DBA/2 mouse assessed as mouse mortality at 50 mg/kg, ip administered twice daily for 2 days; assay type: organism-based; parameters: dose 50 mg/kg, route intraperitoneal; settings: in vivo, 48 h; in short: as §1

| SMILES | Activity [2] | MIC [4] [µg/mL] | MIC80 [5] [µg/mL] | MIC [5] [µg/mL] | MIC [6] [µg/mL] | MIC [14] [µg/mL] | MIC [16] [µg/mL] | MIC80 [17] [µg/mL] | MIC [17] [µg/mL] | MIC [18] [µg/mL] | MIC [20] [µg/mL] | MIC [22] [µg/mL] | MIC [23] [µg/mL] | MIC [25] [µg/mL] | further results |
| --- | --- | --- | --- | --- | --- | --- | --- | --- | --- | --- | --- | --- | --- | --- | --- |
| CCCCCCCCCCCCC(C)C(O)CC(=O)N[C@@H](C)C(=O)N[C@@H](CCO)C(=O)N[C@@H](CCC(=O)O)C(=O)NCC(=O)N[C@@H](CO)C(=O)N[C@@H](CC(N)=O)C(=O)N[C@H](C(=O)N[C@@H](CCO)C(=O)O)[C@@H](C)O (some centres undefined) (X1-A[hSer]EGSNT[hSer]-OH) | Non-toxic | – | – | – | – | – | – | – | – | – | – | – | – | – | Activity [1]: inactive; Activity [3]: inactive |
| CCCCCCCCCCCCC(C)C1CC(=O)N[C@@H](C)C(=O)NC(CCO)C(=O)N[C@@H](CCC(=O)O)C(=O)NCC(=O)N[C@@H](CO)C(=O)N[C@H](CC(N)=O)C(=O)N[C@H]([C@H](C)O)C(=O)NC(CCO)C(=O)O1 (some centres undefined) [PHOMAFUNGIN] | Toxic | 4 (≈ 3.88 µM) | 4 (≈ 3.88 µM) | 8 (≈ 7.77 µM) | 4 (≈ 3.88 µM) | 4 (≈ 3.88 µM) | 4 (≈ 3.88 µM) | 1 (≈ 0.971 µM) | 2 (≈ 1.94 µM) | 4 (≈ 3.88 µM) | > 32 | > 32 | > 32 | > 32 | IC50 [7]: 15.5 µM; Activity [8]: inactive; AUC [9]: 2.64 µM; clearance [10]: 6.15 mL/min/kg; Activity [11]: Non-toxic; IC50 [12]: 26 µM; Activity [13]: inactive; half-life [15]: 108 min; IC50 [19]: 19 µM; IC50 [21]: 20 µM; Activity [24]: Toxic; Activity [26]: Toxic |
| CC[C@H](C)C[C@H](C)CCCCCCCCC(=O)N[C@H]1C[C@@H](O)[C@@H](NCCN)NC(=O)[C@@H]2[C@@H](O)CCN2C(=O)[C@H]([C@H](O)CCN)NC(=O)[C@H]([C@H](O)[C@@H](O)c2ccc(O)cc2)NC(=O)[C@@H]2C[C@@H](O)CN2C(=O)[C@H]([C@@H](C)O)NC1=O [CASPOFUNGIN] | – | > 32 | < 0.03 | 0.125 (≈ 0.114 µM) | 1 (≈ 0.915 µM) | 0.125 (≈ 0.114 µM) | 0.5 (≈ 0.457 µM) | 0.03 (≈ 0.0274 µM) | 32 (≈ 29.3 µM) | 0.125 (≈ 0.114 µM) | 32 (≈ 29.3 µM) | 0.25 | 0.125 (≈ 0.114 µM) | > 32 | MIC80 [4]: < 0.03 µg/mL; MIC80 [6]: 0.25 µg/mL (≈ 0.229 µM); MIC80 [14]: < 0.03 µg/mL; MIC80 [18]: < 0.03 µg/mL; MIC80 [22]: 0.125 µg/mL; MIC80 [23]: < 0.03 µg/mL; MIC80 [25]: 0.06 µg/mL |
